Results published in ChEMBL document CHEMBL1122581, “Antiviral activity of C-5 substituted tubercidin analogues” (1984).
Converted amounts (≈) assume the structure as drawn.

What was measured:
Type in all cases: functional
Human alphaherpesvirus 1 = assay: Concentration required to reduce HSV-1 (KOS) induced cytopathogenicity by 50% in primary rabbit kidney cell cultures.
HeLa = assay: Concentration required to cause a microscopically detectable alteration in cell morphology in HeLa cell cultures.; conditions: Homo sapiens, read-out: Min cytotoxic concentration
Method in brief: (§1)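 Uninfected cell monolayers were run in parallel with the antiviral assays and exposed to compound for the same period as the infected cultures. The end point was the lowest concentration giving a microscopically detectable disruption of normal cell morphology.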

Human alphaherpesvirus 2 = assay: Concentration required to reduce HSV-2 (G) induced cytopathogenicity by 50% in primary rabbit kidney cell cultures.
L1210 = assay: Dose required to inhibit proliferation of L-1210 Cells by 50%; conditions: Mus musculus, read-out: ID50 (the source's name)
Method in brief: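 Inhibition of proliferation of murine leukemia L-1210 cells in exponential growth phase. ID50 is the dose inhibiting cell proliferation by 50%, given plus or minus standard deviation.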

Oryctolagus cuniculus = species on record: Oryctolagus cuniculus; assay: Concentration required to cause a microscopically detectable alteration in cell morphology in primary rabbit kidney cell cultures.; conditions: read-out: Min cytotoxic concentration; method in brief: as §1
Coxsackievirus B4 [1] = assay: Concentration required to reduce coxsackie virus B4 induced cytopathogenicity by 50% in vero cell cultures.; conditions: Enterovirus B
Coxsackievirus B4 [2] = assay: Concentration required to reduce coxsackie virus 4 induced cytopathogenicity by 50% in HeLa cell cultures.; conditions: Enterovirus B
Human respirovirus 3 = assay: Concentration required to reduce parainfluenza virus type 3 induced cytopathogenicity by 50% in vero cell cultures.
Poliovirus 1 = assay: Concentration required to reduce polio virus type 1 induced cytopathogenicity by 50% in HeLa cell cultures.; conditions: Enterovirus C
Vero = assay: Concentration required to cause a microscopically detectable alteration in cell morphology in vero cell cultures.; conditions: Chlorocebus sabaeus, read-out: Min cytotoxic concentration; method in brief: as §1
Sindbis virus = assay: Concentration required to reduce sindbis virus induced cytopathogenicity by 50% in vero cell cultures.
[3] = test system: Vesicular stomatitis virus; assay: Concentration required to reduce vesicular stomatitis virus induced cytopathogenicity by 50% in primary rabbit kidney cell cultures.
[4] = test system: Mammalian orthoreovirus 1; assay: Concentration required to reduce reovirus type 1 induced cytopathogenicity by 50% in vero cell cultures.
[5] = test system: Vesicular stomatitis virus; assay: Concentration required to reduce vesicular stomatitis virus induced cytopathogenicity by 50% in HeLa cell cultures.

| SMILES | MIC (Human alphaherpesvirus 1) [µg/mL] | MCC (HeLa) [µg/mL] | MIC (Human alphaherpesvirus 2) [µg/mL] | IC50 (L1210) [µg/mL] | MCC (Oryctolagus cuniculus) [µg/mL] | MIC (Coxsackievirus B4 [1]) [µg/mL] | MIC (Coxsackievirus B4 [2]) [µg/mL] | MIC (Human respirovirus 3) [µg/mL] | MIC (Poliovirus 1) [µg/mL] | MCC (Vero) [µg/mL] | MIC (Sindbis virus) [µg/mL] | MIC [3] [µg/mL] | MIC [4] [µg/mL] | MIC [5] [µg/mL] |
| --- | --- | --- | --- | --- | --- | --- | --- | --- | --- | --- | --- | --- | --- | --- |
| C/C=C/Cc1cn(C2O[C@H](CO)[C@@H](O)[C@H]2O)c2ncnc(N)c12 (some centres undefined) | 20 (≈ 62.4 µM) | 1 | 150 (≈ 468 µM) | 0.63 (≈ 1.97 µM) | 200 | 2 (≈ 6.24 µM) | 0.2 (≈ 0.624 µM) | > 1 | 0.2 (≈ 0.624 µM) | 100 | > 40 | > 40 | 2 (≈ 6.24 µM) | 0.07 (≈ 0.219 µM) |
| CCCCc1cn(C2O[C@H](CO)[C@@H](O)[C@H]2O)c2ncnc(N)c12 (some centres undefined) | > 40 | > 40 | > 40 | 81.6 (≈ 253 µM) | 40 | > 40 | > 40 | 20 (≈ 62 µM) | > 40 | > 100 | > 40 | > 40 | > 40 | > 40 |
| Nc1ncnc2c1c(Br)cn2[C@@H]1O[C@H](CO)[C@@H](O)[C@H]1O | > 1 | 1 | > 1 | 0.587 (≈ 1.7 µM) | 1 | > 0.4 | > 0.4 | > 0.4 | > 0.4 | 0.4 | > 0.4 | > 1 | > 0.4 | > 0.4 |
| Nc1nccc2c1ncn2[C@@H]1C[C@H](CO)[C@H](O)C1O (some centres undefined) | > 400 | > 400 | 300 (≈ 1140 µM) | – | > 200 | 2 (≈ 7.57 µM) | > 400 | 2 (≈ 7.57 µM) | > 400 | > 100 | 20 (≈ 75.7 µM) | 0.07 (≈ 0.265 µM) | 2 (≈ 7.57 µM) | 0.7 (≈ 2.65 µM) |
| Nc1ncnc2c1c(Cl)cn2[C@@H]1O[C@H](CO)[C@@H](O)[C@H]1O | > 1 | 4 | > 1 | 0.014 (≈ 0.0466 µM) | 4 | > 1 | > 0.4 | > 1 | 1 (≈ 3.33 µM) | 4 | > 1 | > 1 | 0.7 (≈ 2.33 µM) | > 1 |
| Nc1ncnc2c1c(I)cn2[C@@H]1O[C@H](CO)[C@@H](O)[C@H]1O [IODOTUBERCIDIN] | 0.02 (≈ 0.051 µM) | 1 | > 1 | 1.25 (≈ 3.19 µM) | 1 | > 0.4 | > 0.4 | > 0.4 | > 0.4 | 1 | > 0.4 | > 0.4 | > 0.4 | > 0.4 |
| NC(=O)c1ncn([C@@H]2O[C@H](CO)[C@@H](O)[C@H]2O)n1 [RIBAVIRIN] | > 400 | > 400 | > 400 | 3.18 (≈ 13 µM) | > 400 | > 400 | 20 (≈ 81.9 µM) | 20 (≈ 81.9 µM) | 7 (≈ 28.7 µM) | > 400 | 150 (≈ 614 µM) | 70 (≈ 287 µM) | 20 (≈ 81.9 µM) | 4 (≈ 16.4 µM) |
| NC(=O)c1cn([C@@H]2O[C@H](CO)[C@@H](O)[C@H]2O)c2ncnc(N)c12 [SANGIVAMYCIN] | 0.07 (≈ 0.226 µM) | 0.4 | 0.07 (≈ 0.226 µM) | 0.019 (≈ 0.0614 µM) | > 10 | 0.02 (≈ 0.0647 µM) | > 0.04 | 0.02 (≈ 0.0647 µM) | 0.07 (≈ 0.226 µM) | 0.4 | 0.2 (≈ 0.647 µM) | 0.02 (≈ 0.0647 µM) | > 0.1 | 0.04 (≈ 0.129 µM) |
| N#Cc1cn([C@@H]2O[C@H](CO)[C@@H](O)[C@H]2O)c2ncnc(N)c12 [TOYOCAMYCIN] | > 0.04 | > 0.4 | 0.07 (≈ 0.24 µM) | 0.006 (≈ 0.0206 µM) | > 0.04 | > 0.01 | > 0.01 | > 0.01 | > 0.01 | 0.04 | > 0.01 | > 1 | > 0.01 | 0.07 (≈ 0.24 µM) |
| Nc1ncnc2c1ccn2[C@@H]1O[C@H](CO)[C@@H](O)[C@H]1O [TUBERCIDIN] | 0.07 (≈ 0.263 µM) | 0.4 | 0.2 (≈ 0.751 µM) | 0.04 (≈ 0.15 µM) | 0.4 | 0.2 (≈ 0.751 µM) | 0.2 (≈ 0.751 µM) | 0.07 (≈ 0.263 µM) | 0.007 (≈ 0.0263 µM) | 0.4 | 0.2 (≈ 0.751 µM) | 0.007 (≈ 0.0263 µM) | 0.07 (≈ 0.263 µM) | 0.007 (≈ 0.0263 µM) |
